The values below come from ChEMBL document CHEMBL1144046, “2-Methylene 19-nor-25-dehydro-1alpha-hydroxyvitamin D3 26,23-lactones: synthesis, biological activities and molecular basis of passive antagonism” (Bioorg Med Chem, 2008).

Structures are written as SMILES.

For assay [1], the target named is T1, Vitamin D3 receptor (Homo sapiens, UniProt P11473).
T1 sequence (P11473 whole entry): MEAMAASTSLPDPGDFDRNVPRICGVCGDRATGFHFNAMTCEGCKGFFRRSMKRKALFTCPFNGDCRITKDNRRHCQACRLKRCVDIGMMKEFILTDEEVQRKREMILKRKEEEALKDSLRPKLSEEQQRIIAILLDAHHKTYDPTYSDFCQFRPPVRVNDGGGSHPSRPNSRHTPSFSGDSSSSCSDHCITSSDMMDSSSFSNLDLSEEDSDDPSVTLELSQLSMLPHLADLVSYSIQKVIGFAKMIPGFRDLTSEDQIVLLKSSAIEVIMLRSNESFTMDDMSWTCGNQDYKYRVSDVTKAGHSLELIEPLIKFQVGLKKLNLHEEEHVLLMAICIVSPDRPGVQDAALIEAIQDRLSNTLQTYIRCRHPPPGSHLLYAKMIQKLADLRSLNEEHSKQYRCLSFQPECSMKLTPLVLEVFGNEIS
Description: Antagonist activity at human VDR in COS7 cells assessed as induction of transcriptional transactivation after 24 hrs by mouse osteopontin luciferase reporter gene assay. It counts as functional, cell-based, COS-7. A digest of the protocol: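 Cos7 cells grown in DMEM + 5% FBS, seeded 2 × 10⁴/well; after 24 h lipofected with hVDR expression plasmid, SPPx3-TK-Luc reporter and pRL-CMV control. After 4 h switched to 5% charcoal-treated FCS; next day ligand given with 10 nM 1,25-(OH)2D3 for 24 h. Dual luciferase normalized to internal control; IC50 from dose–response curves.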
A general note: A reporter such as luciferase makes a cellular process visible.

Assay [2] deals with T2, Vitamin D3 receptor (Rattus norvegicus, UniProt P13053).
T2 sequence (P13053 whole entry): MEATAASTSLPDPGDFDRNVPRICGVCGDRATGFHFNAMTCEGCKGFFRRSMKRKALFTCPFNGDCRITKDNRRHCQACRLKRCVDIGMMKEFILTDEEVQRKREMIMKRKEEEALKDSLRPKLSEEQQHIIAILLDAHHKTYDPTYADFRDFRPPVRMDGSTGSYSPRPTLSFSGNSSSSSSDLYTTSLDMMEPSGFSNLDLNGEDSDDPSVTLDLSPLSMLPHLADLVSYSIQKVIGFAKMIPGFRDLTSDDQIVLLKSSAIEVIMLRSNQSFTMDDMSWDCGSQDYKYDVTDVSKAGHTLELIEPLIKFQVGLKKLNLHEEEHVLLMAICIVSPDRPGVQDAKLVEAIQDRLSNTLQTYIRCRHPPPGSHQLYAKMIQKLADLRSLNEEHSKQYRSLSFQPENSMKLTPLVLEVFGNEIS
Description: Displacement of [3H]1,25-(OH)2D3 from rat recombinant His-tagged VDR ligand-binding domain expressed in Escherichia coli BL21. A digest of the protocol: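 Crude lysate of E. coli–expressed His-tagged rat VDR-LBD (aa 115–423), diluted 1000-fold in 50 mM Tris, 100 mM KCl, 5 mM DTT, 0.5% Chaps, pH 7.5, BSA 100 µg/mL. Ligand preincubated 1 h RT, then [3H]-1,25-(OH)2D3 (~5000 dpm) 18 h at 4 °C. Dextran-charcoal separation, scintillation counting; at least twice in duplicate; EC50 for 50% displacement.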
(In general: Displacement assays read how much labelled ligand stays bound in the presence of the test substance.)

Assay [3] has as its target T1, Vitamin D3 receptor. Description: Agonist activity at human VDR in HEK293 cells assessed as induction of transcriptional transactivation after 24 hrs by mouse osteopontin luciferase reporter gene assay. Format: functional, cell-based.
The target in assay [4] is T1, Vitamin D3 receptor. Description: Antagonist activity at human VDR in HEK293 cells assessed as induction of transcriptional transactivation after 24 hrs by mouse osteopontin luciferase reporter gene assay. Format: functional, cell-based. A digest of the protocol:
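HEK293 cells in DMEM + 5% FBS with penicillin/streptomycin, 37 °C, 5% CO2; calcium phosphate cotransfection of hVDR expression plasmid and SPPx3-TK-Luc reporter. Compounds added 8 h later with 10 nM 1,25-(OH)2D3; harvest after 16–24 h. Luciferase normalized to β-galactosidase; triplicate; IC50 from dose–response curves.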

Assay [5] has as its target T1, Vitamin D3 receptor. Description: Agonist activity at human VDR in COS7 cells assessed as induction of transcriptional transactivation after 24 hrs by mouse osteopontin luciferase reporter gene assay. Format: functional, cell-based, COS-7.

The IC50 is the midpoint of a concentration-inhibition curve. One may read the EC50 as the midpoint of the concentration-response curve. In the case of `C=C1C[C@@H](C[C@@H](C)[C@H]2CC[C@H]3/C(=C/C=C4C[C@@H](O)C(=C)[C@H](O)C4)CCC[C@]23C)OC1=O`, the half-maximal inhibitory concentration (IC50) at Vitamin D3 receptor [1] was 1000 nM; on Vitamin D3 receptor [4] it was 300 nM. For the same molecule, the concentration giving a half-maximal response (EC50) at Vitamin D3 receptor [2] was found to be 20 nM; at Vitamin D3 receptor [3], 200 nM; at Vitamin D3 receptor [5], 150 nM.

Turning to `C=C1C[C@H](C[C@@H](C)[C@H]2CC[C@H]3/C(=C/C=C4C[C@@H](O)C(=C)[C@H](O)C4)CCC[C@]23C)OC1=O`, the EC50 at Vitamin D3 receptor [2] is 0.7 nM; at Vitamin D3 receptor [3], 1 nM; at Vitamin D3 receptor [5], 25 nM.

Take `C=C1C[C@H](C[C@H](C)[C@H]2CC[C@H]3/C(=C/C=C4C[C@@H](O)C(=C)[C@H](O)C4)CCC[C@]23C)OC1=O`: on Vitamin D3 receptor [1], the IC50 was found to be 100 nM. Besides, the figures for the concentration for a half-maximal effect (EC50) on Vitamin D3 receptor [2], on Vitamin D3 receptor [3] and at Vitamin D3 receptor [5] were 5 nM, 15 nM and 10 nM, respectively.

Turning to `C=C1C[C@@H](C[C@H](C)[C@H]2CC[C@H]3/C(=C/C=C4C[C@@H](O)C(=C)[C@H](O)C4)CCC[C@]23C)OC1=O`, the IC50 on Vitamin D3 receptor [1] is 300 nM. The 50% effective concentration (EC50) is 5 nM on Vitamin D3 receptor [2], 20 nM on Vitamin D3 receptor [3] and 6 nM on Vitamin D3 receptor [5].
